Converted amounts (≈) assume the structure as drawn.

One assay relates to Staphylococcus aureus. Put plainly: In vitro antimicrobial activity against Staphylococcus aureus X1. The class given is functional.
Assay [1] deals with Staphylococcus epidermidis. Put plainly: In vitro antimicrobial activity against Staphylococcus epidermidis EPI1. The class given is functional.
The test system of assay [2] is Streptococcus pyogenes. Briefly: (§1) In vitro antimicrobial activity against Streptococcus pyogenes C203. The class given is functional.
The next assay deals with Haemophilus influenzae. Briefly: In vitro antimicrobial activity against Haemophilus influenzae. The assay is classed as functional.
Assay [3] relates to Streptococcus pyogenes. Put plainly: In vivo effective dose against experimental infections in rodent caused by Streptococcus pyogenes C203 when administered sc. The class given is functional.
The subject of assay [4] is Streptococcus pyogenes. Briefly: […] effective dose against Streptococcus pyogenes C203 when administered orally. The assay is classed as functional. The following applies: po.
Assay [5] deals with Streptococcus pyogenes. Put plainly: […] effective dose against Streptococcus pyogenes C203 when administered sc. The assay is classed as functional. In outline:
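Infected mice (S. pyogenes C203) were treated subcutaneously 1 and 5 h postinfection with 0.25 mL of antibiotic in 10% aqueous ethanol, with tartaric acid added when needed to dissolve it. A range of concentrations was given. The value is the ED50 expressed as mg/kg × 2.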

Another assay deals with Streptococcus pneumoniae. Briefly: In vitro antimicrobial activity against Streptococcus pneumoniae. The class given is functional.
The next assay deals with Enterococcus faecium. Put plainly: In vitro antimicrobial activity against Streptococcus faecium X66. The class given is functional, streptococcus fae-cium.
Assay [6] deals with Streptococcus pyogenes. The description is as §1. The class given is functional. This is another data set of the same source.
Assay [7] concerns Streptococcus pyogenes. Briefly: In vivo effective dose against experimental infections in rodent caused by Streptococcus pyogenes C203 when administered orally. The assay is classed as functional. The following applies: po.

On to `CC[C@H]1OC(=O)C[C@@H](O)[C@H](C)[C@@H](O[C@@H]2O[C@H](C)[C@@H](O[C@H]3C[C@@](C)(O)[C@@H](O)[C@H](C)O3)[C@H](N(C)C)[C@H]2O)[C@@H](CC=O)C[C@@H](C)C(=O)/C=C/C(C)=C/[C@@H]1CO[C@@H]1O[C@H](C)[C@@H](O)[C@@H](O)[C@H]1OC` [MACROCIN], for which the MIC in the assay on Staphylococcus aureus turned out to be 0.5 µg/mL (≈ 0.554 µM); in assay [1] it was 1 µg/mL (≈ 1.11 µM); against Streptococcus pyogenes [2], 0.25 µg/mL (≈ 0.277 µM); in the assay on Haemophilus influenzae, 16 µg/mL (≈ 17.7 µM); against Streptococcus pneumoniae, 1 µg/mL (≈ 1.11 µM); in the assay on Enterococcus faecium it was 2 µg/mL (≈ 2.22 µM). This compound showed an MIC in the assay on Streptococcus pyogenes [6] of 0.25 µg/mL (≈ 0.277 µM). In addition, the ED50 in the assay on Streptococcus pyogenes [3] is 1.9 mg/kg; in the assay with Streptococcus pyogenes [4], more than 80 mg/kg; with Streptococcus pyogenes [5] it was less than 1.2 mg/kg; in the assay with Streptococcus pyogenes [7], 71 mg/kg.

One may read the ED50 as the dose at which the effect has come halfway, by size or by number of responders. High values mean a need for a large dose, low ones an effect at a small dose.

The values are drawn from ChEMBL document CHEMBL1124186, “Synthesis and evaluation of tylosin-related macrolides modified at the aldehyde function: a new series of orally effective antibiotics” (1988).
